Calls of active or inactive are those of the source. No cut-off for these calls is given here.
Tests used:
[1] = Metabolic stability in C57BL/6 mouse liver microsomes assessed as half life; type: ADME, Microsome; conditions: time 2 min
[2] = target: T1, Peroxisome proliferator-activated receptor gamma (Homo sapiens) (UniProt P37231); test: Agonist activity at human PPARgamma transfected in HEK293 cells assessed as relative luciferase unit at 50 uM measured after 16 hrs by luciferase reporter gene assay; type: cell-based; conditions: filed as agonist
T1 sequence (whole entry): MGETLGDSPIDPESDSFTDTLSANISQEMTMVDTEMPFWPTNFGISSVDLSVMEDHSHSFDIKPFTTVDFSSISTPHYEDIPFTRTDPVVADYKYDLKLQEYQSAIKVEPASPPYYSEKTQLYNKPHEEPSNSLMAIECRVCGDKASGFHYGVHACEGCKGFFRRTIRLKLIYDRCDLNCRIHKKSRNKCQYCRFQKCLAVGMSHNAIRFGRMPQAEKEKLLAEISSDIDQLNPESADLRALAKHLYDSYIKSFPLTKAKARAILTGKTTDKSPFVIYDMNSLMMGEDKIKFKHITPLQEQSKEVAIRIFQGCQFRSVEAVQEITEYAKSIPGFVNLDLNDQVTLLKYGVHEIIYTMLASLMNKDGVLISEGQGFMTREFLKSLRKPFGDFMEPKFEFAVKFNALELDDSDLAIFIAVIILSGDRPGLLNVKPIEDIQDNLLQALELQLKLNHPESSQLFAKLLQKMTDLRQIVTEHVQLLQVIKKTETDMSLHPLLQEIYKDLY
Outline: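 GAL4-hPPAR (α or γ) plus UAS-luciferase and β-galactosidase transiently co-transfected into HEK293 cells, then treated with 50 μM compound for 16 h. RLU = luciferase/β-galactosidase × time, vehicle (DMSO) set to 1. Mean ± SD, N = 3; one-way ANOVA with Holm–Šidák vs vehicle.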

[3] = target: T2, Peroxisome proliferator-activated receptor gamma (Mus musculus) (UniProt P37238); test: Agonist activity at human PPARgamma in mouse 3T3-L1 cells assessed as induction of adipogenic differentiation at 25 uM measured after 11 days by Oil Red O staining analysis; type: cell-based; conditions: filed as agonist, time 11.0 day
T2 sequence (whole entry): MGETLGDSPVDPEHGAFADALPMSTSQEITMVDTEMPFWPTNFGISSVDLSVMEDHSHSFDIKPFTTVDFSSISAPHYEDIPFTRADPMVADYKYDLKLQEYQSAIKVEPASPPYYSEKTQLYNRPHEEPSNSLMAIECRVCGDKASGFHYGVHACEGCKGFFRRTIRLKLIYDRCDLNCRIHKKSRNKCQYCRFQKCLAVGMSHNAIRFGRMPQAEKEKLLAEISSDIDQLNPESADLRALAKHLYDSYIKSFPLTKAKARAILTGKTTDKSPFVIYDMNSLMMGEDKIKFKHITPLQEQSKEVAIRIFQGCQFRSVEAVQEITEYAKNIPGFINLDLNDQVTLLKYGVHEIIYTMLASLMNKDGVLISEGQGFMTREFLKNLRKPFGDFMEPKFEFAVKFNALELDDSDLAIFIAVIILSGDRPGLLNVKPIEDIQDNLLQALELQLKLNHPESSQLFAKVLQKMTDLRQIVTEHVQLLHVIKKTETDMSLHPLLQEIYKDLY
Outline: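 3T3-L1 cells differentiated for 11 days (IBMX/dexamethasone/insulin induction, then insulin, then maintenance medium) with 25 μM compound or 10 μM rosiglitazone from day 0. Cells formalin-fixed and stained with 0.6% Oil Red O. Lipid quantified spectrophotometrically after dye extraction.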

[4] = target: T3, Peroxisome proliferator-activated receptor alpha (Homo sapiens) (UniProt Q07869); test: Agonist activity at human PPARalpha expressed in HEK293 cells assessed as maximal activity by luciferase/beta-galactosidase reporter gene assay relative to GW7647; type: cell-based
T3 sequence (whole entry): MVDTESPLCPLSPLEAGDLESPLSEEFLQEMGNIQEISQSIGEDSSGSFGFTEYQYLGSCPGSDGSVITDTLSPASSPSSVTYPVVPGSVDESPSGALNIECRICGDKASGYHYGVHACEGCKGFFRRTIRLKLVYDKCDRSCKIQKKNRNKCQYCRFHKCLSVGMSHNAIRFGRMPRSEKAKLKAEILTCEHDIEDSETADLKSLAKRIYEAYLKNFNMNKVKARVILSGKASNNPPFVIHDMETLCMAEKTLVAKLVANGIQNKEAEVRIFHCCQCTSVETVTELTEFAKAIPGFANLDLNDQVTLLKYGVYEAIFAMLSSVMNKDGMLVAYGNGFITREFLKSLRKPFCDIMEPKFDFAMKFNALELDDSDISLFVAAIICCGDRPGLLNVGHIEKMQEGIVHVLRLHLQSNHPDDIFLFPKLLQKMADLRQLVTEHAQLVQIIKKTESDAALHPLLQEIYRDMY
Outline: (§1)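 HEK293 cells in charcoal-stripped FBS, calcium phosphate co-transfected with GAL4-hPPAR LBD fusion, UAS-luciferase and β-galactosidase. Ligand added 6–8 h post transfection, full dose–response, harvested 14–16 h later. Luciferase normalized to β-galactosidase.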

[5] = target: T1, Peroxisome proliferator-activated receptor gamma (Homo sapiens); test: Agonist activity at human PPARgamma expressed in HEK293 cells assessed as maximal activity by luciferase/beta-galactosidase reporter gene assay relative to rosiglitazone; type: cell-based; outline: as §1
[6] = target: T4, Peroxisome proliferator-activated receptor alpha (Mus musculus) (UniProt P23204); test: Agonist activity at human PPARalpha in mouse hepatocytes assessed as induction of Pdk4 mRNA expression at 50 uM incubated for 16 hrs by quantitative real-time PCR analysis; type: cell-based; conditions: Hepatocyte, filed as agonist
T4 sequence (whole entry): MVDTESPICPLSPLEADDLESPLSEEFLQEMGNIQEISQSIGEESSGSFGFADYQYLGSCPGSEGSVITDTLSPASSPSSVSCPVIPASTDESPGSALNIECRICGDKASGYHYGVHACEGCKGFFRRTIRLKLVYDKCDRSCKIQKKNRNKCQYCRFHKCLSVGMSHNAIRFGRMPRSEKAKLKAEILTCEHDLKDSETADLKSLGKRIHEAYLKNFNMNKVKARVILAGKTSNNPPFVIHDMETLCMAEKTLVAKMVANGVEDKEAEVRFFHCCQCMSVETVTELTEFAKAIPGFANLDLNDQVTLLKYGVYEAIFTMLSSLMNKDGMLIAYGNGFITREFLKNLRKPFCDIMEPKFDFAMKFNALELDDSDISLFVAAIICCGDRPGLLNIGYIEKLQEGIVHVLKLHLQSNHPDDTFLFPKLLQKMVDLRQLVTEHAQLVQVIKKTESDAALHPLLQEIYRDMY
Outline: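 Collagenase-perfused mouse primary hepatocytes from WT mice, plated 2 h in attachment medium, overnight in M199 with 5% charcoal-stripped FBS and 1 nM insulin. Treated next day in serum-free M199 with 50 μM compound for 16 h. RNA qPCR (SYBR Green), comparative Ct method.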

[7] = target: T3, Peroxisome proliferator-activated receptor alpha (Homo sapiens); test: Stabilization of human PPARalpha LBD assessed as change in melting temperature at 25 uM by thermal shift assay
Outline: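 Purified hPPAR LBD at 1 mg/mL (∼25 μM) with ligand (α-LBD at 25 μM; γ- and δ-LBD at 50 μM). Static light scattering at 473 nm from 25 to 70 °C in 0.5 °C steps, 1 °C/min. Tm from four-parameter fit; ΔTm relative to DMSO; mean ± SEM, N = 3.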

| Structure (SMILES) | half-life [1] [min] | Activity [2] | Activity [3] | Emax ([4]; filed as agonist) [%] | Emax ([5]; filed as agonist) [%] | Activity [6] | ΔTm [7] [°C] | Emax [4] [%] | Emax [5] [%] |
| --- | --- | --- | --- | --- | --- | --- | --- | --- | --- |
| CCCCCCCCCCCCCCCc1cccc(OC(C)=O)c1C(=O)O | 2 | Active | Active | > 90 | > 90 | Active | 17.4 |  |  |
| CCCCCC/C=C\CCCCCCCc1cccc(OC(C)(C)C(=O)O)c1 | 835 | Active | Active | > 90 | > 90 | Active | 3.8 |  |  |
| CCCCCCCCCCCCCCCc1cccc(OC(C)(C)C(=O)O)c1 | 360 | Active | Active |  |  | Active | 10.8 | 30 | 30 |
